In brackets after ≈: the same amount, converted by molar mass.
What was measured:
[1] = Selectivity index, ratio of EC50 for toxicity in human A549 cells to MIC50 for antifungal activity against ITC and FLC-susceptible Candida albicans ATCC MYA-2876; format: cell-based; settings: read-out: Selectivity Index
Procedure, shortened: (§1)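 Selectivity index is the EC50 against the mammalian line (A549 or BEAS-2B) divided by the MIC against the given fungal strain.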

[2] = Selectivity index, ratio of EC50 for toxicity in human A549 cells to MIC50 for antifungal activity against ITC and FLC-susceptible Candida albicans ATCC MYA-2310; format: cell-based; settings: read-out: Selectivity Index; procedure, shortened: as §1
Nakaseomyces glabratus = experiment: Antifungal activity against Candida glabrata ATCC 2001 incubated for 48 hrs by modified CLSI M27-A3 protocol based method; format: functional; settings: ATCC 2001, 48 h
[3] = Selectivity index, ratio of EC50 for toxicity in human BEAS2B cells to MIC50 for antifungal activity against Aspergillus terreus ATCC MYA-3633; format: cell-based; settings: read-out: Selectivity Index; procedure, shortened: as §1
Pichia kudriavzevii = experiment: Antifungal activity against Candida krusei ATCC 6258 incubated for 48 hrs by modified CLSI M27-A3 protocol based method; format: functional; settings: ATCC 6258, 48 h
Procedure, shortened: (§2)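 For C. albicans ATCC 10231, C. krusei ATCC 6258 and C. parapsilosis ATCC 22019, MIC-0 was read, meaning complete growth inhibition. For azole controls, MIC-2 (50% growth inhibition) was reported instead. Caspofungin and voriconazole were tested here; other controls came from earlier work.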

[4] = Selectivity index, ratio of EC50 for toxicity in human BEAS2B cells to MIC50 for antifungal activity against Candida albicans ATCC 64124; format: cell-based; settings: BEAS-2B cells, read-out: Selectivity Index; procedure, shortened: as §1
Candida albicans [5] = experiment: Antifungal activity against ITC and FLC-susceptible Candida albicans ATCC MYA-2876 incubated for 48 hrs by modified CLSI M27-A3 protocol based method; format: functional; settings: ATCC MYA-2876, 48 h
Procedure, shortened: (§3)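 Because these Candida strains show trailing growth, MIC-2 was read, meaning 50% growth inhibition. Caspofungin and voriconazole were tested here; other controls came from earlier work.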

Candida albicans [6] = experiment: Antifungal activity against ITC and FLC-resistant Candida albicans ATCC 1237 incubated for 48 hrs by modified CLSI M27-A3 protocol based method; format: functional; settings: ATCC 1237, 48 h; procedure, shortened: as §3
[7] = Selectivity index, ratio of EC50 for toxicity in human BEAS2B cells to MIC50 for antifungal activity against ITC and FLC-resistant Candida albicans ATCC MYA-1003; format: cell-based; settings: BEAS-2B cells, read-out: Selectivity Index; procedure, shortened: as §1
[8] = Selectivity index, ratio of EC50 for toxicity in human BEAS2B cells to MIC50 for antifungal activity against ITC and FLC-resistant Candida albicans ATCC MYA-90819; format: cell-based; settings: BEAS-2B cells, read-out: Selectivity Index
Procedure, shortened: (§4)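 Ratio of the compound's EC50 against BEAS-2B cells to its MIC against the named C. albicans strain. […] For C. albicans strains other than ATCC 10231, trailing growth meant MIC-2 was taken, meaning 50% growth inhibition.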

[9] = Selectivity index, ratio of EC50 for toxicity in human BEAS2B cells to MIC50 for antifungal activity against ITC and FLC-susceptible Candida albicans ATCC MYA-2310; format: cell-based; settings: BEAS-2B cells, read-out: Selectivity Index; procedure, shortened: as §4
Candida albicans [10] = experiment: Antifungal activity against ITC and FLC-susceptible Candida albicans ATCC MYA-2310 incubated for 48 hrs by modified CLSI M27-A3 protocol based method; format: functional; settings: ATCC MYA-2310, 48 h
[11] = Toxicity in human A549 cells assessed as reduction in cell viability incubated for 24 hrs by resazurin dye based assay
Procedure, shortened: (§5)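 Toxicity tested in the nucleated lines A549 and BEAS-2B to give EC50 values. Selectivity index is EC50 against the mammalian line divided by the MIC against a given fungal strain.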

[12] = Selectivity index, ratio of EC50 for toxicity in human BEAS2B cells to MIC50 for antifungal activity against Candida glabrata ATCC 2001; format: cell-based; settings: BEAS-2B cells, read-out: Selectivity Index; procedure, shortened: as §1
[13] = Selectivity index, ratio of EC50 for toxicity in human A549 cells to MIC50 for antifungal activity against Aspergillus terreus ATCC MYA-3633; format: cell-based; settings: read-out: Selectivity Index; procedure, shortened: as §1
Candida albicans [14] = experiment: Antifungal activity against Candida albicans ATCC 64124 incubated for 48 hrs by modified CLSI M27-A3 protocol based method; format: functional; settings: ATCC 64124, 48 h
[15] = Selectivity index, ratio of EC50 for toxicity in human BEAS2B cells to MIC50 for antifungal activity against Candida krusei ATCC 6258; format: cell-based; settings: BEAS-2B cells, read-out: Selectivity Index; procedure, shortened: as §1
[16] = Selectivity index, ratio of EC50 for toxicity in human A549 cells to MIC50 for antifungal activity against Aspergillus nidulans ATCC 38163; format: cell-based; settings: read-out: Selectivity Index; procedure, shortened: as §1
[17] = Selectivity index, ratio of EC50 for toxicity in human A549 cells to MIC50 for antifungal activity against ITC and FLC-resistant Candida albicans ATCC MYA-90819; format: cell-based; settings: read-out: Selectivity Index; procedure, shortened: as §1
[18] = Selectivity index, ratio of EC50 for toxicity in human BEAS2B cells to MIC50 for antifungal activity against Candida albicans ATCC 10231; format: cell-based; settings: BEAS-2B cells, read-out: Selectivity Index; procedure, shortened: as §1
Candida albicans [19] = experiment: Antifungal activity against ITC and FLC-resistant Candida albicans ATCC MYA-1003 incubated for 48 hrs by modified CLSI M27-A3 protocol based method; format: functional; settings: ATCC MYA-1003, 48 h; procedure, shortened: as §3
[20] = Selectivity index, ratio of EC50 for toxicity in human BEAS2B cells to MIC50 for antifungal activity against ITC and FLC-resistant Candida albicans ATCC 1237; format: cell-based; settings: BEAS-2B cells, read-out: Selectivity Index; procedure, shortened: as §1
[21] = Selectivity index, ratio of EC50 for toxicity in human A549 cells to MIC50 for antifungal activity against ITC and FLC-resistant Candida albicans ATCC MYA-1003; format: cell-based; settings: read-out: Selectivity Index; procedure, shortened: as §1
Aspergillus flavus = experiment: Antifungal activity against Aspergillus flavus ATCC MYA-3631 incubated for 48 hrs by CLSI M38-A2 protocol based method; format: functional; settings: ATCC MYA-3631, 48 h
Candida albicans [22] = experiment: Antifungal activity against Candida albicans ATCC 10231 incubated for 48 hrs by modified CLSI M27-A3 protocol based method; format: functional; settings: ATCC 10231, 48 h; procedure, shortened: as §2
Candida albicans [23] = experiment: Antifungal activity against ITC and FLC-resistant Candida albicans ATCC MYA-90819 incubated for 48 hrs by modified CLSI M27-A3 protocol based method; format: functional; settings: ATCC MYA-90819, 48 h
[24] = Selectivity index, ratio of EC50 for toxicity in human A549 cells to MIC50 for antifungal activity against Candida albicans ATCC 64124; format: cell-based; settings: read-out: Selectivity Index; procedure, shortened: as §1
[25] = Selectivity index, ratio of EC50 for toxicity in human A549 cells to MIC50 for antifungal activity against ITC and FLC-resistant Candida albicans ATCC 1237; format: cell-based; settings: read-out: Selectivity Index; procedure, shortened: as §1
[26] = Selectivity index, ratio of EC50 for toxicity in human A549 cells to MIC50 for antifungal activity against Candida krusei ATCC 6258; format: cell-based; settings: read-out: Selectivity Index; procedure, shortened: as §1
[27] = Selectivity index, ratio of EC50 for toxicity in human A549 cells to MIC50 for antifungal activity against Candida albicans ATCC 10231; format: cell-based; settings: read-out: Selectivity Index; procedure, shortened: as §1
[28] = Selectivity index, ratio of EC50 for toxicity in human BEAS2B cells to MIC50 for antifungal activity against Aspergillus flavus ATCC MYA-3631; format: cell-based; settings: read-out: Selectivity Index; procedure, shortened: as §1
[29] = Selectivity index, ratio of EC50 for toxicity in human A549 cells to MIC50 for antifungal activity against Candida glabrata ATCC 2001; format: cell-based; settings: read-out: Selectivity Index; procedure, shortened: as §1
Candida parapsilosis = experiment: Antifungal activity against Candida parapsilosis ATCC 22019 incubated for 48 hrs by modified CLSI M27-A3 protocol based method; format: functional; settings: Lodderomyces parapsilosis, ATCC 22019, 48 h; procedure, shortened: as §2
[30] = Selectivity index, ratio of EC50 for toxicity in human BEAS2B cells to MIC50 for antifungal activity against ITC and FLC-susceptible Candida albicans ATCC MYA-2876; format: cell-based; settings: BEAS-2B cells, read-out: Selectivity Index; procedure, shortened: as §4
Aspergillus terreus = experiment: Antifungal activity against Aspergillus terreus ATCC MYA-3633 incubated for 48 hrs by CLSI M38-A2 protocol based method; format: functional; settings: ATCC MYA-3633, 48 h
Aspergillus nidulans = experiment: Antifungal activity against Aspergillus nidulans ATCC 38163 incubated for 48 hrs by CLSI M38-A2 protocol based method; format: functional; settings: ATCC 38163, 48 h
[31] = Selectivity index, ratio of EC50 for toxicity in human BEAS2B cells to MIC50 for antifungal activity against Aspergillus nidulans ATCC 38163; format: cell-based; settings: read-out: Selectivity Index; procedure, shortened: as §1
[32] = Selectivity index, ratio of EC50 for toxicity in human A549 cells to MIC50 for antifungal activity against Aspergillus flavus ATCC MYA-3631; format: cell-based; settings: read-out: Selectivity Index; procedure, shortened: as §1
[33] = Toxicity in human BEAS2B cells assessed as reduction in cell viability incubated for 24 hrs by resazurin dye based assay; settings: BEAS-2B cells; procedure, shortened: as §5

With `CC[C@@H]([C@H](C)O)n1ncn(-c2ccc(N3CCN(c4ccc(OC[C@@H]5CO[C@@](Cn6cncn6)(c6ccc(F)cc6F)C5)cc4)CC3)cc2)c1=O` [POSACONAZOLE] the selectivity ratio [1] was 5, the selectivity ratio [2] was 1 and the MIC50 (Nakaseomyces glabratus) was 0.17 µM (≈ 0.119 µg/mL). For the same compound, the selectivity ratio [3] was 54, the MIC50 (Pichia kudriavzevii) was 0.09 µM (≈ 0.0631 µg/mL) and the selectivity ratio [4] was 0.4. For the same compound, the MIC50 (Candida albicans [5]) was 11.1 µM (≈ 7.78 µg/mL), the MIC50 (Candida albicans [6]) was 22.3 µM (≈ 15.6 µg/mL) and the selectivity ratio [7] was 2. It also gave a selectivity ratio [8] of 1, a selectivity ratio [9] of 1 and an MIC50 (Candida albicans [10]) of 44.7 µM (≈ 31.3 µg/mL). For the same compound, the EC50 at 24 h [11] was 37 µg/mL (≈ 52.8 µM), the selectivity ratio [12] was 217 and the selectivity ratio [13] was 77. For the same compound, the MIC50 (Candida albicans [14]) was over 89.2 µM, the selectivity ratio [15] was 433 to 867 and the selectivity ratio [16] was 190. It also gave a selectivity ratio [17] of 1, a selectivity ratio [18] of 52 and an MIC50 (Candida albicans [19]) of 22.3 µM (≈ 15.6 µg/mL). It also gave a selectivity ratio [20] of 2, a selectivity ratio [21] of 2 and an MIC50 (Aspergillus flavus) of 0.34 µM (≈ 0.238 µg/mL). The MIC50 (Candida albicans [22]) was 0.71 µM (≈ 0.498 µg/mL), the MIC50 (Candida albicans [23]) was 44.7 µM (≈ 31.3 µg/mL) and the selectivity ratio [24] was 1. The selectivity ratio [25] was 2, the selectivity ratio [26] was 617 to 1230 and the selectivity ratio [27] was 74. It also gave a selectivity ratio [28] of 108, a selectivity ratio [29] of 308 and an MIC50 (Candida parapsilosis) of under 0.04 µM. It also gave a selectivity ratio [30] of 3, an MIC50 (Aspergillus terreus) of 0.68 µM (≈ 0.477 µg/mL) and an MIC50 (Aspergillus nidulans) of 0.28 µM (≈ 0.196 µg/mL). For the same compound, the selectivity ratio [31] was 133, the selectivity ratio [32] was 154 and the EC50 at 24 h [33] was 26 µg/mL (≈ 37.1 µM).

From ChEMBL document CHEMBL4265871, “Novel alkylated azoles as potent antifungals” (Eur J Med Chem, 2017)
